Experimental data as given in ChEMBL document CHEMBL1126899, “Nonpeptide angiotensin II antagonists derived from 1H-pyrazole-5-carboxylates and 4-aryl-1H-imidazole-5-carboxylates” (J Med Chem, 1993).
The source made the active and inactive calls. No cut-off for these calls is given here.

What was measured:
Rattus norvegicus [1] = assay: Peak percent inhibition of Angiotensin II pressor response in conscious, normotensive rats at 3 mg/kg iv (no. of animals treated); type: functional
Method in brief: (§1)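 Male Sprague-Dawley rats (300–400 g), conscious, catheterized for iv dosing and for arterial pressure and heart rate. Compound given iv or po; PEG 400 vehicle in some oral cases. AII 0.1 μg/kg iv boluses at set intervals afterward. % inhibition of the MAP rise was calculated at each time point, and the peak was taken. Averaged from at least two rats unless noted.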

Rattus norvegicus [2] = assay: Time to produce onset of action for inhibition of pressor response in conscious, normotensive rats at 3 mg/kg iv (no. of animals treated); type: functional
Method in brief: (§2)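 Conscious male Sprague-Dawley rats (300–400 g), instrumented for iv dosing and arterial pressure. A single iv or po bolus of compound (PEG 400 for some oral doses), then repeated AII challenges at 0.1 μg/kg iv. […] Averaged from at least two rats unless noted.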

[3] = target: T1, Type-1 angiotensin II receptor (Oryctolagus cuniculus, UniProt P34976); assay: Evaluation of Angiotensin II antagonistic activity by displacement of [125I]-Sar Ile-AII at the rabbit aorta Angiotensin II receptor, type 1; type: tissue-based
T1 sequence (P34976 whole entry): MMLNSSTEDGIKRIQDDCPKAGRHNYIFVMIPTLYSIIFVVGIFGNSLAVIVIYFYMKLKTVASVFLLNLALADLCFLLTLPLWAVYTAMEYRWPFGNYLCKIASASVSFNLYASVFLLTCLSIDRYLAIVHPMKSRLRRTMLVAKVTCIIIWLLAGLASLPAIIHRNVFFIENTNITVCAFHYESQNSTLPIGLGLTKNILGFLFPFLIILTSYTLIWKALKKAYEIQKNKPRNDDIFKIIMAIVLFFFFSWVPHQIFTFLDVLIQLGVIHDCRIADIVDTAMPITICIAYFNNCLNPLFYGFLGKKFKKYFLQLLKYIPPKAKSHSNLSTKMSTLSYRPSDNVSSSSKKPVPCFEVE
Method in brief: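 Rabbit aorta membranes, run without BSA. Competition against [¹²⁵I]Sar¹Ile⁸-AII, in duplicate tubes. Some values are means of two or more separate assays. Standard error is estimated at <30% of the mean.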

Rattus norvegicus [4] = assay: Time to produce onset of action for inhibition of Angiotensin II pressor response in conscious, normotensive rats at 1 mg/kg iv; Not active; type: functional, organism-based; design: dose 1 mg/kg; method in brief: as §2
Rattus norvegicus [5] = assay: Peak percent inhibition of Angiotensin II pressor response in conscious, normotensive rats at 1 mg/kg iv; type: functional; method in brief: as §1
Rattus norvegicus [6] = assay: Time to produce onset of action for inhibition of Angiotensin II pressor response in conscious, normotensive rats 1 at mg/kg iv; type: functional; method in brief: as §2
Rattus norvegicus [7] = assay: Peak percent inhibition of Angiotensin II pressor response in conscious, normotensive rats 1 at mg/kg iv; type: functional; method in brief: as §1
Rattus norvegicus [8] = assay: Time to produce onset of action for inhibition of Angiotensin II pressor response in conscious, normotensive rats at 0.3 mg/kg iv; type: functional; method in brief: as §2
Rattus norvegicus [9] = assay: Time to produce onset of action for inhibition of Angiotensin II pressor response in conscious, normotensive rats at 1 mg/kg po; type: functional; method in brief: as §2
Rattus norvegicus [10] = assay: Time to produce onset of action for inhibition of Angiotensin II pressor response in conscious, normotensive rats at 0.1 mg/kg iv; type: functional; method in brief: as §2
Rattus norvegicus [11] = assay: Peak percent inhibition of Angiotensin II pressor response in conscious, normotensive rats at 0.3 mg/kg iv; type: functional; method in brief: as §1
Rattus norvegicus [12] = assay: Peak percent inhibition of Angiotensin II pressor response in conscious, normotensive rats at 0.1 mg/kg iv; type: functional; method in brief: as §1
Rattus norvegicus [13] = assay: Peak percent inhibition of Angiotensin II pressor response in conscious, normotensive rats at 1 mg/kg po; type: functional; method in brief: as §1
Rattus norvegicus [14] = assay: Peak percent inhibition of Angiotensin II pressor response in conscious, normotensive rats at 0.3 mg/kg po; type: functional; method in brief: as §1
Rattus norvegicus [15] = assay: Time to produce onset of action for inhibition of Angiotensin II pressor response in conscious, normotensive rats at 0.1 mg/kg po; type: functional; method in brief: as §2
Rattus norvegicus [16] = assay: Time to produce onset of action for inhibition of Angiotensin II pressor response in conscious, normotensive rats at 0.3 mg/kg po; type: functional; method in brief: as §2
Rattus norvegicus [17] = assay: Peak percent inhibition of Angiotensin II pressor response in conscious, normotensive rats at 0.1 mg/kg po; type: functional; method in brief: as §1
Rattus norvegicus [18] = assay: Time to produce onset of action for inhibition of pressor response in conscious, normotensive rats at 0.3 mg/kg iv (no. of animals treated); type: functional; method in brief: as §2
Rattus norvegicus [19] = assay: Peak percent inhibition of Angiotensin II pressor response in conscious, normotensive rats at 1 mg/kg po (no. of animals treated); type: functional; method in brief: as §1
Rattus norvegicus [20] = assay: Time to produce onset of action for inhibition of pressor response in conscious, normotensive rats at 0.3 mg/kg po (no. of animals treated); type: functional; method in brief: as §2
Rattus norvegicus [21] = assay: Time to produce onset of action for inhibition of pressor response in conscious, normotensive rats at 0.1 mg/kg iv (no. of animals treated); type: functional; method in brief: as §2
Rattus norvegicus [22] = assay: Peak percent inhibition of Angiotensin II pressor response in conscious, normotensive rats at 0.3 mg/kg iv (no. of animals treated); type: functional; method in brief: as §1
Rattus norvegicus [23] = assay: Time to produce onset of action for inhibition of pressor response in conscious, normotensive rats at 1 mg/kg po (no. of animals treated); type: functional; method in brief: as §2
Rattus norvegicus [24] = assay: Peak percent inhibition of Angiotensin II pressor response in conscious, normotensive rats at 0.3 mg/kg po (no. of animals treated); type: functional; method in brief: as §1
Rattus norvegicus [25] = assay: Peak percent inhibition of Angiotensin II pressor response in conscious, normotensive rats at 0.1 mg/kg iv (no. of animals treated); type: functional; method in brief: as §1
Rattus norvegicus [26] = assay: Time to produce onset of action for inhibition of pressor response in conscious, normotensive rats 0.3 mg/kg po (no. of animals treated); type: functional; method in brief: as §2
Rattus norvegicus [27] = assay: Time to produce onset of action for inhibition of pressor response in conscious, normotensive rats at 1 mg/kg iv (no. of animals treated); type: functional; method in brief: as §2
Rattus norvegicus [28] = assay: Time to produce onset of action for inhibition of pressor response in conscious, normotensive rats at 3 mg/kg po (no. of animals treated); type: functional; method in brief: as §2
Rattus norvegicus [29] = assay: Peak percent inhibition of Angiotensin II pressor response in conscious, normotensive rats at 1 mg/kg iv (no. of animals treated); type: functional; method in brief: as §1
Rattus norvegicus [30] = assay: Peak percent inhibition of Angiotensin II pressor response in conscious, normotensive rats at 3 mg/kg po (no. of animals treated); type: functional; method in brief: as §1
Rattus norvegicus [31] = assay: Time to produce onset of action for inhibition of Angiotensin II pressor response in conscious, normotensive rats at 0..3 mg/kg iv; type: functional; method in brief: as §2

Molecule CCCCc1nc(-c2ccccc2)c(C(=O)O)n1Cc1ccc(-c2ccccc2-c2nn[nH]n2)cc1 has an inhibition in vivo at 3 mg/kg (Rattus norvegicus [1]) of 100%, a Duration (Rattus norvegicus [2]) of over 24 h and an IC50 [3] of 2.1 nM.

With CCCCc1nn(-c2c(Cl)cccc2Cl)c(C(=O)OCC)c1Cc1ccc(-c2ccccc2-c2nn[nH]n2)cc1 the Duration (Rattus norvegicus [4]) was “inactive” and the inhibition in vivo at 1 mg/kg (Rattus norvegicus [5]) was 16%.

With CCCCc1nn(-c2ccccc2)c(C(=O)O)c1Cc1ccc(-c2ccccc2-c2nn[nH]n2)cc1 the Duration (Rattus norvegicus [6]) was over 6 h, the Inhibition (Rattus norvegicus [7]) was 96% and the IC50 [3] was 2.9 nM.

CCCc1nn(CC(F)(F)F)c(C(=O)O)c1Cc1ccc(-c2ccccc2-c2nn[nH]n2)cc1 gave a Duration (Rattus norvegicus [8]) of over 24 h, a Duration (Rattus norvegicus [9]) of over 23 h and a Duration (Rattus norvegicus [10]) of about 5 h. The inhibition in vivo at 0.3 mg/kg (Rattus norvegicus [11]) was 93%, the inhibition in vivo at 0.1 mg/kg (Rattus norvegicus [12]) was 62% and the inhibition in vivo at 1 mg/kg (Rattus norvegicus [13]) was 75%. It also gave an IC50 [3] of 1.6 nM, an inhibition in vivo at 0.3 mg/kg (Rattus norvegicus [14]) of 66% and a Duration (Rattus norvegicus [15]) of about 2 h. It also gave a Duration (Rattus norvegicus [16]) of over 3 h and an inhibition in vivo at 0.1 mg/kg (Rattus norvegicus [17]) of 54%.

CCCCc1nc(Cl)c(C(=O)O)n1Cc1ccc(-c2ccccc2-c2nn[nH]n2)cc1 [CARBOXYLIC ACID METABOLITE] was tested, and the Duration (Rattus norvegicus [18]) was over 29 h, the inhibition in vivo at 1 mg/kg (Rattus norvegicus [19]) was 72% and the Duration (Rattus norvegicus [20]) was 2.8 h. The Duration (Rattus norvegicus [21]) was about 4 h, the inhibition in vivo at 0.3 mg/kg (Rattus norvegicus [22]) was 100% and the Duration (Rattus norvegicus [23]) was over 7 h. The inhibition in vivo at 0.3 mg/kg (Rattus norvegicus [24]) was 63% and the inhibition in vivo at 0.1 mg/kg (Rattus norvegicus [25]) was 63%.

CCCCc1nc(Cl)c(CO)n1Cc1ccc(-c2ccccc2-c2nnn[nH]2)cc1 [LOSARTAN] gave a Duration (Rattus norvegicus [18]) of 5.5 h, a Duration (Rattus norvegicus [26]) of over 3.5 h and a Duration (Rattus norvegicus [27]) of over 6 h. It also gave an inhibition in vivo at 0.3 mg/kg (Rattus norvegicus [22]) of 52%, a Duration (Rattus norvegicus [28]) of over 4.5 h and an inhibition in vivo at 0.3 mg/kg (Rattus norvegicus [24]) of 36%. The inhibition in vivo at 1 mg/kg (Rattus norvegicus [29]) was 78% and the inhibition in vivo at 3 mg/kg (Rattus norvegicus [30]) was 94%.

With CCCc1nn(Cc2ccccc2)c(C(=O)O)c1Cc1ccc(-c2ccccc2-c2nn[nH]n2)cc1 the Duration (Rattus norvegicus [9]) was over 23 h, the inhibition in vivo at 0.3 mg/kg (Rattus norvegicus [11]) was 95% and the inhibition in vivo at 1 mg/kg (Rattus norvegicus [13]) was 100%. The IC50 [3] was 0.42 nM, the Duration (Rattus norvegicus [31]) was over 24 h and the inhibition in vivo at 0.3 mg/kg (Rattus norvegicus [14]) was 82%. It also gave a Duration (Rattus norvegicus [16]) of over 4 h.
